ChEMBL document CHEMBL1125291, “New 8-(trifluoromethyl)-substituted quinolones. The benefits of the 8-fluoro group with reduced phototoxic risk” (1992)
Values after ≈ are worked out from the molar mass of the structure shown.

Assays:
Escherichia coli [1] = assay: Minimum inhibitory concentration (MIC) against gram negative bacteria Escherichia coli Vogel.; assay type: functional; conditions: Escherichia coli; read-out: MIC
Summary of the method: (§1)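 MICs were determined by standard broth microtitration against 11 Gram-positive and Gram-negative organisms, in µg/mL. Values come from duplicate or triplicate experiments and are accurate to ±50%.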

Mus musculus [2] = species on record: Mus musculus; assay: Dose required to induce phototoxic reaction in 50% of mice by probit method at different dosage forms.; assay type: functional
Streptococcus pneumoniae [3] = assay: In vivo efficacy (s.c.) against Streptococcus pneumoniae SV-1 in mouse protection test; assay type: functional; conditions: Streptococcus pneumoniae, sc; read-out: PD50
Summary of the method: (§2)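 Acute lethal systemic infections in female Charles River CD-1 mice. A single dose was given at challenge, orally by gavage or by subcutaneous injection. PD50 (median protective dose, mg/kg) was determined.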

Mus musculus [4] = assay: Maximum tolerance dose was measured for phototoxic skin reaction by po administration in mice; assay type: functional
Summary of the method: (§3)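 Depilated female CD-1 mice got a single oral (gavage) or subcutaneous dose, then UVA (320–400 nm) exposure for 3 h starting 1 h post-dose. This was repeated for up to 4 consecutive days. Initial doses were 30, 100 and 300 mg/kg. PTD50 was derived by probit. First day of positive reaction and no-effect dose were taken from the raw data.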

Staphylococcus aureus [5] = assay: Minimum inhibitory concentration (MIC) against gram positive bacteria Staphylococcus aureus UC-76.; assay type: functional; conditions: Staphylococcus aureus; read-out: MIC; summary of the method: as §1
Staphylococcus aureus [6] = assay: Minimum inhibitory concentration (MIC) against gram positive bacteria Staphylococcus aureus H-228; assay type: functional; summary of the method: as §1
[7] = Minimum inhibitory concentration (MIC) against gram negative bacteria Prot. rettgeri M-1771; assay type: functional; conditions: Providencia rettgeri; summary of the method: as §1
Streptococcus pyogenes [8] = assay: Minimum inhibitory concentration (MIC) against gram positive bacteria Streptococcus pyogenes C-203.; assay type: functional; conditions: Streptococcus pyogenes; read-out: MIC; summary of the method: as §1
Mus musculus [9] = species on record: Mus musculus; assay: Dose which has no effect to induce phototoxic reaction in 50% of mice by probit method.; assay type: functional
Streptococcus pneumoniae [10] = assay: In vivo efficacy (orally) against Streptococcus pneumoniae SV-1 in mouse protection test; assay type: functional; conditions: Streptococcus pneumoniae, po; read-out: PD50; summary of the method: as §2
Pseudomonas aeruginosa [11] = assay: Minimum inhibitory concentration (MIC) against gram negative bacteria Pseudomonas aeruginosa UI-18.; assay type: functional; conditions: Pseudomonas aeruginosa; read-out: MIC; summary of the method: as §1
Escherichia coli [12] = assay: In vivo efficacy in mouse protection test in Escherichia coli Vogel dose administered orally by gavage.; assay type: functional; conditions: Escherichia coli, po; read-out: PD50; summary of the method: as §2
Escherichia coli [13] = assay: Minimum inhibitory concentration (MIC) against gram negative bacteria Escherichia coli H-560; assay type: functional; summary of the method: as §1
Klebsiella pneumoniae = assay: Minimum inhibitory concentration (MIC) against gram negative bacteria Klebsiella pneumoniae MGH-2.; assay type: functional; conditions: Klebsiella pneumoniae; read-out: MIC; summary of the method: as §1
[14] = Days of the first positive reaction in […] mice; assay type: functional, Mus musculus; summary of the method: as §3
Escherichia coli [15] = assay: In vivo efficacy in mouse protection test in Escherichia coli Vogel administered by subcutaneous injection.; assay type: functional; conditions: Escherichia coli, sc; read-out: PD50; summary of the method: as §2
Streptococcus pneumoniae [16] = assay: Minimum inhibitory concentration (MIC) against gram positive bacteria Streptococcus pneumoniae SV-1.; assay type: functional; conditions: Streptococcus pneumoniae; read-out: MIC; summary of the method: as §1
Mus musculus [17] = species on record: Mus musculus; assay: Number of mice which show positive phototoxic reaction in 5 mice; assay type: functional
Enterococcus faecalis = assay: Minimum inhibitory concentration (MIC) against gram positive bacteria Streptococcus faecalis MGH-2.; assay type: functional; conditions: Enterococcus faecalis; read-out: MIC; summary of the method: as §1
Enterobacter cloacae = assay: Minimum inhibitory concentration (MIC) against gram negative bacteria Enterobacter cloacae MA-2646.; assay type: functional
Mus musculus [18] = species on record: Mus musculus; assay: Days of the first positive reaction in […] mice.; assay type: functional
Summary of the method: (§4)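 Phototoxic skin reaction test in depilated female CD-1 mice. A single oral dose (gavage) or subcutaneous dose was given, followed 1 h later by 3 h of UVA exposure (320–400 nm). The regimen was repeated for up to 4 consecutive days, with initial doses of 30, 100 and 300 mg/kg. PTD50 was derived by the probit method. The first day of positive reaction and the no-effect dose were taken from the raw data.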

Mus musculus [19] = species on record: Mus musculus; assay: Number of mice which show positive phototoxic reaction.; assay type: functional; summary of the method: as §4
Streptococcus pyogenes [20] = assay: In vivo efficacy (s.c.) against Streptococcus pyogenes C-203 in mouse protection test; assay type: functional; conditions: Streptococcus pyogenes, sc; read-out: PD50; summary of the method: as §2
Streptococcus pyogenes [21] = assay: In vivo efficacy (orally) against Streptococcus pyogenes C-203 in mouse protection test; assay type: functional; conditions: Streptococcus pyogenes, po; read-out: PD50; summary of the method: as §2
Escherichia coli [22] = assay: Minimum inhibitory concentration (MIC) against gram negative bacteria Escherichia coli H-560.; assay type: functional; conditions: Escherichia coli; read-out: MIC; summary of the method: as §1
Mus musculus [23] = assay: Maximum tolerance dose was measured for phototoxic skin reaction by po administration; assay type: functional
[24] = Minimum inhibitory concentration (MIC) against gram negative bacteria Prot. rettgeri M-1771.; assay type: functional, Providencia rettgeri; conditions: Providencia rettgeri; read-out: MIC; summary of the method: as §1
Staphylococcus aureus [25] = assay: Minimum inhibitory concentration (MIC) against gram positive bacteria Staphylococcus aureus H-228.; assay type: functional; conditions: Staphylococcus aureus; read-out: MIC; summary of the method: as §1
[26] = Number of mice which show positive phototoxic reaction in 15 mice; assay type: functional, Mus musculus; summary of the method: as §4
Pseudomonas aeruginosa [27] = assay: In vivo efficacy (s.c.) against Pseudomonas aeruginosa in mouse protection test; assay type: functional; conditions: Pseudomonas aeruginosa, sc; read-out: PD50; summary of the method: as §2
Pseudomonas aeruginosa [28] = assay: In vivo efficacy (orally) against Pseudomonas aeruginosa in mouse protection test; assay type: functional; conditions: Pseudomonas aeruginosa, po; read-out: PD50; summary of the method: as §2

Work on `O=C(O)c1cn(C2CC2)c2c(C(F)(F)F)c(N3CCNCC3)c(F)cc2c1=O` yielded an MIC (Escherichia coli [1]) of 0.05 µg/mL (≈ 0.125 µM), a PTD50 (Mus musculus [2]) of over 100 mg/kg and an ED50 (Streptococcus pneumoniae [3]) of 26 mg/kg. For the same molecule, the MTD (Mus musculus [4]) was 100 mg/kg, the MIC (Staphylococcus aureus [5]) was 0.1 µg/mL (≈ 0.25 µM) and the MIC (Staphylococcus aureus [6]) was 0.4 µg/mL (≈ 1 µM). The MIC [7] was 0.2 µg/mL (≈ 0.501 µM), the MIC (Streptococcus pyogenes [8]) was 0.4 µg/mL (≈ 1 µM) and the No effect dose (Mus musculus [9]) was 100 mg/kg. The ED50 (Streptococcus pneumoniae [10]) was 75 mg/kg, the MIC (Pseudomonas aeruginosa [11]) was 1.6 µg/mL (≈ 4.01 µM) and the ED50 (Escherichia coli [12]) was 1.8 mg/kg. The MIC (Escherichia coli [13]) was 0.05 µg/mL (≈ 0.125 µM), the MIC (Klebsiella pneumoniae) was 0.1 µg/mL (≈ 0.25 µM) and the “Day of first positve reaction” value [14] was 0. The ED50 (Escherichia coli [15]) was 0.9 mg/kg, the MIC (Streptococcus pneumoniae [16]) was 0.4 µg/mL (≈ 1 µM) and the “No. of pos rxns” value (Mus musculus [17]) was 0. It also gave an MIC (Enterococcus faecalis) of 0.4 µg/mL (≈ 1 µM) and an MIC (Enterobacter cloacae) of 0.05 µg/mL (≈ 0.125 µM).
In the case of `NC1CCCN(c2cc3c(cc2F)c(=O)c(C(=O)O)cn3C2CC2)C1` (centres undefined), the MIC (Escherichia coli [1]) is reported as 0.1 µg/mL (≈ 0.29 µM), the “Day of first positve reaction” value (Mus musculus [18]) is reported as 0 and the PTD50 (Mus musculus [2]) is reported as over 100 mg/kg. It also gave an MIC (Staphylococcus aureus [5]) of 0.05 µg/mL (≈ 0.145 µM), a No. of pos rxns (Mus musculus [19]) of 0 and an MIC (Streptococcus pyogenes [8]) of 0.1 µg/mL (≈ 0.29 µM). For the same molecule, the No effect dose (Mus musculus [9]) was 100 mg/kg, the MIC (Pseudomonas aeruginosa [11]) was 0.8 µg/mL (≈ 2.32 µM) and the ED50 (Escherichia coli [12]) was 15 mg/kg. The ED50 (Streptococcus pyogenes [20]) was 8 mg/kg, the ED50 (Streptococcus pyogenes [21]) was over 50 mg/kg and the MIC (Klebsiella pneumoniae) was 0.2 µg/mL (≈ 0.579 µM). The ED50 (Escherichia coli [15]) was 1.4 mg/kg, the MIC (Streptococcus pneumoniae [16]) was 0.2 µg/mL (≈ 0.579 µM) and the MIC (Escherichia coli [22]) was 0.1 µg/mL (≈ 0.29 µM). It also gave an MIC (Enterococcus faecalis) of 0.2 µg/mL (≈ 0.579 µM), an MTD (Mus musculus [23]) of 100 mg/kg and an MIC [24] of 0.8 µg/mL (≈ 2.32 µM). The MIC (Staphylococcus aureus [25]) was 0.8 µg/mL (≈ 2.32 µM) and the MIC (Enterobacter cloacae) was 0.1 µg/mL (≈ 0.29 µM).
With `NC1CCN(c2c(F)cc3c(=O)c(C(=O)O)cn(C4CC4)c3c2F)C1` (centres undefined) the “No. of pos rxns” value [26] was 15, the MIC (Escherichia coli [1]) was 0.025 µg/mL (≈ 0.0716 µM) and the ED50 (Pseudomonas aeruginosa [27]) was 3 mg/kg. The “Day of first positve reaction” value (Mus musculus [18]) was 3, the PTD50 (Mus musculus [2]) was 4.2 mg/kg and the ED50 (Streptococcus pneumoniae [3]) was 5.5 mg/kg. For the same molecule, the MIC (Staphylococcus aureus [5]) was 0.025 µg/mL (≈ 0.0716 µM), the MIC (Streptococcus pyogenes [8]) was 0.05 µg/mL (≈ 0.143 µM) and the No effect dose (Mus musculus [9]) was 3 mg/kg. The ED50 (Streptococcus pneumoniae [10]) was 15 mg/kg, the MIC (Pseudomonas aeruginosa [11]) was 0.1 µg/mL (≈ 0.286 µM) and the ED50 (Escherichia coli [12]) was 0.9 mg/kg. The ED50 (Streptococcus pyogenes [20]) was 2.3 mg/kg, the ED50 (Streptococcus pyogenes [21]) was 7.5 mg/kg and the MIC (Klebsiella pneumoniae) was 0.025 µg/mL (≈ 0.0716 µM). For the same molecule, the ED50 (Escherichia coli [15]) was 0.2 mg/kg, the MIC (Streptococcus pneumoniae [16]) was 0.1 µg/mL (≈ 0.286 µM) and the MIC (Escherichia coli [22]) was 0.003 µg/mL (≈ 0.00859 µM). For the same molecule, the MIC (Enterococcus faecalis) was 0.1 µg/mL (≈ 0.286 µM), the MTD (Mus musculus [23]) was 6 mg/kg and the MIC [24] was 0.1 µg/mL (≈ 0.286 µM). It also gave an MIC (Staphylococcus aureus [25]) of 0.05 µg/mL (≈ 0.143 µM), an ED50 (Pseudomonas aeruginosa [28]) of 6.5 mg/kg and an MIC (Enterobacter cloacae) of 0.013 µg/mL (≈ 0.0372 µM).
